# Measured values as given in ChEMBL document CHEMBL1140546, “3,5-Disubstituted quinolines as novel c-Jun N-terminal kinase inhibitors” (Bioorg Med Chem Lett, 2007).
# Molecular target: Mitogen-activated protein kinase 10 (Homo sapiens, UniProt P53779)
# Test: Inhibition of JNK3 by HTRF assay
# Procedure, shortened: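 JNK3 phosphorylation of biotinylated-ATF2, final 0.3 nM JNK3, 0.4 nM substrate, 1 μM ATP. The phospho-Thr71-ATF-2 product is detected with a Europium-cryptate-labeled anti-phospho-Thr71-ATF-2 antibody. IC50 values are means of three experiments.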
# Sequence of Mitogen-activated protein kinase 10 (P53779 whole entry): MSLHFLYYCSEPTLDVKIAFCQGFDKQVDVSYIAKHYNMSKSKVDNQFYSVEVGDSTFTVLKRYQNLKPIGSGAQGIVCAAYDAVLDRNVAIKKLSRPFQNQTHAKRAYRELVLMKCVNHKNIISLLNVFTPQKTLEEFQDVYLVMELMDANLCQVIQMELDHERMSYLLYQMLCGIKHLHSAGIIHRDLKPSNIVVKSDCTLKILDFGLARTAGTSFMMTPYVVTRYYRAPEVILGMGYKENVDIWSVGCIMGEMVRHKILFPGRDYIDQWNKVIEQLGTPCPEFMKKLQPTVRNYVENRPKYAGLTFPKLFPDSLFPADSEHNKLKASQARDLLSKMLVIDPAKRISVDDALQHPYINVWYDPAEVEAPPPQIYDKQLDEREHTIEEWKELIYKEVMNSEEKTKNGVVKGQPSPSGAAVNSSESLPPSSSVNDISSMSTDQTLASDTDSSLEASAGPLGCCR
row,IC50 [nM],Compound
1,530,CC(=O)Nc1ccc(-c2cnc3ccc4ccncc4c3c2)cc1
2,> 20000,c1ccc(-c2ccc(-c3cnc4ccc5ccncc5c4c3)cc2)cc1
3,120,CS(=O)(=O)Nc1ccc(-c2cnc3cccc(Nc4ccc(Cl)cn4)c3c2)cc1
4,480,CS(=O)(=O)Nc1ccc(-c2cnc3cccc(Nc4ncccn4)c3c2)cc1
5,3600,c1cc2ccc3ncc(-c4ccc(-c5ccn[nH]5)cc4)cc3c2cn1
6,930,CS(=O)(=O)Nc1ccc(-c2cnc3ccc4ccncc4c3c2)cc1
7,210,CS(=O)(=O)N(c1ccc(-c2cnc3ccc4ccncc4c3c2)cc1)S(C)(=O)=O
8,1300,c1cc2ccc3ncc(-c4ccc(N5CCOCC5)cc4)cc3c2cn1
9,1600,CC(=O)N(C(C)=O)c1ccc(-c2cnc3ccc4ccncc4c3c2)cc1
10,15000,CS(=O)(=O)Nc1ccc(-c2cnc3cccc(Nc4ncccc4Cl)c3c2)cc1
11,510,Nc1ccc(-c2cnc3ccc4ccncc4c3c2)cc1
12,1000,c1ccc(-c2cnc3ccc4ccncc4c3c2)cc1
